Screens (PubChem)
APOBEC3A inh = blocks human APOBEC3A ssDNA deamination; P31941; recombinant A3A, FAM/TAMRA ssDNA deamination fluorescence; inhibition, % at 20 µM; actives 0.41% (n = 330,000); AID 493011;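 active = at least 40% inhibition at 20 µM here, with at most 30% in a related deaminase screen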
A3G deaminase = APOBEC3G (human) deaminase inhibition; Q9HC16; recombinant A3G, ssDNA deamination FAM/TAMRA fluorescence; inhibition, % at 20 µM; actives 0.28% (n = 330,000);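 active = inhibition of at least 40% at 20 µM, with no more than 30% in the related APOBEC3A deaminase screen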
PolyA inhibitor = inhibitors of polyadenylation in S. cerevisiae; activity score, % at 12 µM; actives 0.02% (n = 300,000); AID 1875; S. cerevisiae SKY197-pL101 polyadenylation reporter, beta-gal luminescence; efflux-impaired pdr1/pdr3 knockout yeast; score 100 = 6 SD above DMSO;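 active = lowest replicate activity score at least 50, where 100 means six control SD above control mean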;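 note: yeast exposed to compound for 9 h at 30 °C; higher score means more reporter readthrough which indicates perturbed polyadenylation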
Arrestin-AP2 inh = blocks beta-arrestin peptide binding to AP2 adaptin | FITC-arrestin peptide / GST-AP2 beads, flow cytometry; AP2 beta2 appendage carries R879A mutation | inhibition, % at 10 µM | actives 0.31% (n = 340,000) | AID 504490;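 active = inhibition above a set limit, near 3 SD of compounds lacking own fluorescence, cut at about 54% in these data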
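System: GST-AP2 R879A glutathione beads; medium: PBS, Tween 20 0.05%, BSA 0.1%; reagent: fluorescein-tagged arrestin peptide at 50 nM final; schedule: pre-incubation 12 min, peptide binding 1 h, room temperature; detection: flow cytometry, FL1 (488/535 nm); read-out: inhibition as reduced fluorescein signal on beads, percent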
AHR activator = human AHR activation; AID 2796; AHR-responsive luciferase reporter cells, luminescence; actives 2.5% (n = 320,000); activation, % at 5 µM; P35869; in the data active = activation above about 47%
Target sequence (P35869 whole entry, looked up): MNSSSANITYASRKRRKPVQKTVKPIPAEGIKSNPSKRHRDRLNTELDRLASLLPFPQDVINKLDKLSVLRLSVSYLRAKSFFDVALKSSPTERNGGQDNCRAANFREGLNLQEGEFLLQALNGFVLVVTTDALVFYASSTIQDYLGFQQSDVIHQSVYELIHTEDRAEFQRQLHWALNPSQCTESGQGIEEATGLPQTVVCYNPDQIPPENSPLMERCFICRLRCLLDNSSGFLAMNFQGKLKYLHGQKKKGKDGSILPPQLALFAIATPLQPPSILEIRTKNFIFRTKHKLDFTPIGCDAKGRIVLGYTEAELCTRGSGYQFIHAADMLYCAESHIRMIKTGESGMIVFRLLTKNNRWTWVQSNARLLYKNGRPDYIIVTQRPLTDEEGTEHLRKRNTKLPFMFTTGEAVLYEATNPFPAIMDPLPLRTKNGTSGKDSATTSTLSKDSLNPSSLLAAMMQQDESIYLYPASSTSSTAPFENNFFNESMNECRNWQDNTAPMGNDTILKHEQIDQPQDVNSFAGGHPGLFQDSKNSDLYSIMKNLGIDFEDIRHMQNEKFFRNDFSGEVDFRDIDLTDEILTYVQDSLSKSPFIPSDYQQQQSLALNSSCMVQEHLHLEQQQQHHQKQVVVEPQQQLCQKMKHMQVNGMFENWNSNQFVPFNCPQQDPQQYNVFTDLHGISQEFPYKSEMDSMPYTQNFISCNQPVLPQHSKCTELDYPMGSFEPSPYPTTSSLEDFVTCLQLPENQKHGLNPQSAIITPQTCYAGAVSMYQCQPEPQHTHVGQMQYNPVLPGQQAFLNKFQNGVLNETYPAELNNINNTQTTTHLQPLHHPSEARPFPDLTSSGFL
UCH37 inh = human UCH37 deubiquitinating enzyme inhibition; AID 588478; inhibition, % (no concentration beside the values); actives 0.33% (n = 330,000); purified proteasome/UCH37, Ub-AMC cleavage fluorescence;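 active = mean inhibition over replicate wells above about 20%, limit read from the data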
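Material: Human UCH37 enzyme supplied as purified proteasome complex | Schedule: 30 min preincubation with enzyme, 25 min cleavage at room temperature | Detection: AMC fluorescence 355/460 nm | Measure: % inhibition of Ub-AMC cleavage fluorescence | Controls: Wells without proteasome as full block, compound-free enzyme plus substrate as uninhibited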
Large screens that a line does not name were inactive. Most compounds without a hit are left out; they make up all but 3.4% or so of the library.

COc1cc(NC(=S)Nc2cccc(C)n2)cc(OC)c1OC	AHR activator 68.9
CCOc1ccc(OCC)c(NC(=O)C2CCCN2S(=O)(=O)c2cccc3cccnc23)c1 (configuration not stated)	AHR activator 47.3
CC(=O)C1=C(C)NC(SCC(=O)c2cc(Cl)ccc2Cl)=C(C#N)C1c1ccco1 (configuration not stated)	AHR activator 83.3
COc1ccc(NC(=O)CCC(=O)NN=Cc2ccncc2)cc1	none (no result: APOBEC3A inh, A3G deaminase, PolyA inhibitor, Arrestin-AP2 inh, AHR activator)
FC(F)(F)c1cc(-c2cccs2)nc2cc(-c3ccccc3)nn12	none
COc1cc(NC(=O)c2ccccc2)c(OC)cc1NC(=O)CN1CCOCC1	none
O=C(Nc1c(O)c2ccccc2[nH]c1=O)c1ccco1	AHR activator 78
COCCC(=O)N1CCc2ccc(NC(=O)c3ccc(C(F)(F)F)cc3)cc2C1	AHR activator 72
COc1c(O)ccc(/C=C(\C#N)c2nc3ccccc3[nH]2)c1[N+](=O)[O-]	AHR activator 50
COc1ccc(N2CCN(C(=O)c3cccc(S(=O)(=O)N4CCc5ccccc54)c3)CC2)cc1	none (no result: PolyA inhibitor)
COc1ccc(C=Nn2c(-c3cccs3)n[nH]c2=S)cc1	none (no result: APOBEC3A inh, A3G deaminase, PolyA inhibitor, Arrestin-AP2 inh, AHR activator)
CC(=O)C1=C(C)NC(SCC(=O)c2ccc(Cl)c(Cl)c2)=C(C#N)C1c1ccco1 (configuration not stated)	none
c1ccc(CSc2nnc(-c3cccnc3)o2)cc1	none
Cc1ccc(C(=O)/C=C/c2c[nH]c3ccccc23)cc1	AHR activator 52
CCOC(=O)c1c(C)n(C)c2ccc(OC)c([N+](=O)[O-])c12	AHR activator 55
Cc1ccc(NN=C(C#N)C(N)=S)cc1C	none (no result: APOBEC3A inh, A3G deaminase, PolyA inhibitor, Arrestin-AP2 inh, AHR activator)
Cn1c(SCC(=O)NCC2CCCO2)ncc(C(=O)Nc2ccc(Cl)cc2)c1=O (configuration not stated)	AHR activator 56
COc1ccc(-c2cc(=O)c3ccccc3s2)cc1	AHR activator 94.1
Cc1ccc(S(=O)(=O)N2CCOC2CNC(=O)C(=O)NCCc2c[nH]c3ccccc23)cc1 (configuration not stated)	UCH37 inh 29.0
Cc1ccc(-n2c(O)cnc2Nc2nc(C)cc(C)n2)cc1	none
O=C1N[C@H](Cc2ccccc2)COC(=O)[C@@H](Cc2ccc(F)cc2)CC/C=C/C[C@H]1CC(=O)N(CCO)Cc1ccccc1	UCH37 inh 22 (no result: PolyA inhibitor)
CC(=NNC(=O)c1nnn(-c2nonc2N)c1CN1CCc2ccccc21)c1ccccc1O	none (no result: APOBEC3A inh, A3G deaminase, PolyA inhibitor, Arrestin-AP2 inh, AHR activator)
CCN(CC)CCNC(=O)c1cc2c(-c3ccc(Cl)cc3)nn(C)c2s1	AHR activator 52.9
Cc1ccc(NC(=O)/C=C2\NC(=O)CS2)cc1	AHR activator 61
CC(=NNC(=O)c1ccc(CSc2nncn2C)cc1)c1ccc(C#N)cc1	none (no result: APOBEC3A inh, A3G deaminase, PolyA inhibitor, Arrestin-AP2 inh, AHR activator)
O=C(C1CC1)N1CCN(S(=O)(=O)c2ccc3c(c2)OCCO3)CC1	AHR activator 55.0
S=C(N/N=C/c1cccc2ccccc12)Nc1cccc(Cl)c1	AHR activator 47.8 (no result: UCH37 inh)
C(=NNc1ncnc2ccccc12)c1ccccc1	none (no result: APOBEC3A inh, A3G deaminase, PolyA inhibitor, Arrestin-AP2 inh, AHR activator)
Cc1cc(/C=C2/C(=O)N(C)C(=S)N2C)ccc1N1CCCC1	AHR activator 62.8
CCOCC(=O)Nc1cc(C(=O)Nc2ccc(F)cc2)ccc1Cl	AHR activator 63 (no result: Arrestin-AP2 inh)
Fc1ccccc1-n1cc(-c2ccccc2)[nH]c1=S	none (no result: UCH37 inh)
Cc1ccc2[nH]c3c(NCc4ccco4)ncnc3c2c1	PolyA inhibitor inconclusive, AHR activator 57
O=C(O)C/C(=C\c1ccc2c(c1)OCO2)c1nc2ccccc2s1	none
Nc1c(C(=O)Nc2ccc3c(c2)OCCO3)nnn1Cc1ccc(Br)cc1	AHR activator 50.8
COc1cc(/C=C(\C#N)c2nc3ccc(C)cc3[nH]2)c([N+](=O)[O-])cc1OC	AHR activator 66
NC(=S)NN=Cc1c[nH]c2ccc(OCc3ccccc3)cc12	none (no result: APOBEC3A inh, A3G deaminase, PolyA inhibitor, Arrestin-AP2 inh, AHR activator)
Cc1ccc(CN2CC[C@H]3C=CCc4cccc(c43)C2)cc1	none (no result: PolyA inhibitor)
CC(CC(=O)Nc1ccc(Cl)c(C(F)(F)F)c1)=NNC(=O)c1cccc(O)c1	none (no result: APOBEC3A inh, A3G deaminase, PolyA inhibitor, Arrestin-AP2 inh, AHR activator)
COc1cc(NC(=O)CC(C)=NNC(=O)C(=O)NC2CCCCC2)c(OC)cc1Cl	none (no result: APOBEC3A inh, A3G deaminase, PolyA inhibitor, Arrestin-AP2 inh, AHR activator)
CCOC(=O)c1c(C)n(C)c2ccc(OC)c(NC(=O)CN3CCCCC3)c12	none
C(=NNc1nc(-c2ccccc2)cc(-c2ccccc2)n1)c1cccnc1	none (no result: APOBEC3A inh, A3G deaminase, PolyA inhibitor, Arrestin-AP2 inh, AHR activator)
N#C/C(=N/Nc1ccc(OC(F)(F)F)cc1)C(N)=S	AHR activator 54 (no result: UCH37 inh)
c1cncc(-c2nnc(SCc3nc4ccccc4[nH]3)o2)c1	AHR activator 73
